Reference: ChEMBL document CHEMBL1140296, “Anilinodialkoxyquinazolines: screening epidermal growth factor receptor tyrosine kinase inhibitors for potential tumor imaging probes” (J Med Chem, 2005)
pIC50: −log10 of the molar value.

Tests used:
[1] = target: T1, Epidermal growth factor receptor (Homo sapiens, UniProt P00533); assay: Displacement of [125I]4-(3-iodoanilino)-6,7-dimethoxyquinazoline from EGFR tyrosine kinase in human A431 cell membranes; parameters: species or system A-431
[2] = Lipophilicity, log P of the compound; format: physicochemical; details: octanol/water
Summary of the method: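 Log Po/w estimated by reversed-phase HPLC on a C8 column. Mobile phases were methanol with 0.25% 1-octanol and octanol-saturated water with 0.02 M MOPS and 0.15% n-decylamine, pH 7.4, at 1 mL/min. Uracil served as void marker. log k′w was obtained by linear extrapolation of retention over 60–85% methanol.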

[3] = target: T1, Epidermal growth factor receptor; assay: Inhibition of human EGFR tyrosine kinase phosphorylation expressed in mouse BaF3 cells; format: functional, cell-based
[4] = target: Receptor tyrosine-protein kinase erbB-2 (Homo sapiens, UniProt P04626); assay: Inhibition of human ErbB2 tyrosine kinase phosphorylation expressed in mouse BaF3 cells; format: functional, cell-based
[5] = target: Receptor tyrosine-protein kinase erbB-4 (Homo sapiens, UniProt Q15303); assay: Inhibition of human ErbB4 tyrosine kinase phosphorylation expressed in human CEM/4 cells; format: functional, cell-based
Summary of the method: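 CEM cells expressing ErbB4, grown in RPMI with 10% heat-inactivated FBS and G418, then serum-starved 24 h at 37 °C. About 10^7 cells/mL given inhibitor at three to five concentrations for 2 h at 37 °C, chilled 20 min, then stimulated with NRG1β 100 ng/mL final for 7 min on ice. Lysate glycoproteins captured on ConA. Phosphotyrosine read by 4G10 immunoblot. IC50 read against DMSO standard curve.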

Sequence of Receptor tyrosine-protein kinase erbB-2 (P04626 whole entry): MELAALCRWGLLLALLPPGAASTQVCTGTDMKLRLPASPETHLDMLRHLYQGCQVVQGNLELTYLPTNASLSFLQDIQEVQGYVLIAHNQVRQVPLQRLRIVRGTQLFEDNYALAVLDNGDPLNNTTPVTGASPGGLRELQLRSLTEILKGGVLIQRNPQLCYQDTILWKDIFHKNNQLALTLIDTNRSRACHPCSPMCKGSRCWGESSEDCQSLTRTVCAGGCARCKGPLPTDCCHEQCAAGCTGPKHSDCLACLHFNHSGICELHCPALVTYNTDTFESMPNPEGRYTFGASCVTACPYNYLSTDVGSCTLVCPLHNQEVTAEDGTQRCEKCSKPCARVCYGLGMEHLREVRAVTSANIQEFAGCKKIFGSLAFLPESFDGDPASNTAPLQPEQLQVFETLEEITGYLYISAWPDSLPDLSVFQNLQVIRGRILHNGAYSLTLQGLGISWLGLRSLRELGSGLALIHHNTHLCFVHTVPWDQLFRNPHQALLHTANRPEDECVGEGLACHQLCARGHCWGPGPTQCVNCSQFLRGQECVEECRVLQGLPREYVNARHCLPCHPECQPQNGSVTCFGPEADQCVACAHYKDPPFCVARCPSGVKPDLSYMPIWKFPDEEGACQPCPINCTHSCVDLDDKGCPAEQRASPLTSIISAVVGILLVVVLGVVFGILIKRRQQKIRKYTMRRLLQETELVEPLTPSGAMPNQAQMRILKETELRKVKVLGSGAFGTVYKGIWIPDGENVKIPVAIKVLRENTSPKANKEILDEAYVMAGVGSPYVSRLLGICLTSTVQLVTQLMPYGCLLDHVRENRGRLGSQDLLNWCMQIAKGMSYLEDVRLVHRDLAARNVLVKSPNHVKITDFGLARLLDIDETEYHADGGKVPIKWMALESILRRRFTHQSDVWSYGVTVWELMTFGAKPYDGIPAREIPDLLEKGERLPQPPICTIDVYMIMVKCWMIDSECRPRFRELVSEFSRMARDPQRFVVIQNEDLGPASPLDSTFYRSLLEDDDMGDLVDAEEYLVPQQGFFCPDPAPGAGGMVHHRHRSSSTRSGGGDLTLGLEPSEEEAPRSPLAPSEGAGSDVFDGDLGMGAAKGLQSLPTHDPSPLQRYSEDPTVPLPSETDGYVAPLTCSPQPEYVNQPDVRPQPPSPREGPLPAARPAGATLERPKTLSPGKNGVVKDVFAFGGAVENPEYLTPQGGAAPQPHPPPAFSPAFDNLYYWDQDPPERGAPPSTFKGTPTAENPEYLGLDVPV
T1 sequence (P00533 whole entry): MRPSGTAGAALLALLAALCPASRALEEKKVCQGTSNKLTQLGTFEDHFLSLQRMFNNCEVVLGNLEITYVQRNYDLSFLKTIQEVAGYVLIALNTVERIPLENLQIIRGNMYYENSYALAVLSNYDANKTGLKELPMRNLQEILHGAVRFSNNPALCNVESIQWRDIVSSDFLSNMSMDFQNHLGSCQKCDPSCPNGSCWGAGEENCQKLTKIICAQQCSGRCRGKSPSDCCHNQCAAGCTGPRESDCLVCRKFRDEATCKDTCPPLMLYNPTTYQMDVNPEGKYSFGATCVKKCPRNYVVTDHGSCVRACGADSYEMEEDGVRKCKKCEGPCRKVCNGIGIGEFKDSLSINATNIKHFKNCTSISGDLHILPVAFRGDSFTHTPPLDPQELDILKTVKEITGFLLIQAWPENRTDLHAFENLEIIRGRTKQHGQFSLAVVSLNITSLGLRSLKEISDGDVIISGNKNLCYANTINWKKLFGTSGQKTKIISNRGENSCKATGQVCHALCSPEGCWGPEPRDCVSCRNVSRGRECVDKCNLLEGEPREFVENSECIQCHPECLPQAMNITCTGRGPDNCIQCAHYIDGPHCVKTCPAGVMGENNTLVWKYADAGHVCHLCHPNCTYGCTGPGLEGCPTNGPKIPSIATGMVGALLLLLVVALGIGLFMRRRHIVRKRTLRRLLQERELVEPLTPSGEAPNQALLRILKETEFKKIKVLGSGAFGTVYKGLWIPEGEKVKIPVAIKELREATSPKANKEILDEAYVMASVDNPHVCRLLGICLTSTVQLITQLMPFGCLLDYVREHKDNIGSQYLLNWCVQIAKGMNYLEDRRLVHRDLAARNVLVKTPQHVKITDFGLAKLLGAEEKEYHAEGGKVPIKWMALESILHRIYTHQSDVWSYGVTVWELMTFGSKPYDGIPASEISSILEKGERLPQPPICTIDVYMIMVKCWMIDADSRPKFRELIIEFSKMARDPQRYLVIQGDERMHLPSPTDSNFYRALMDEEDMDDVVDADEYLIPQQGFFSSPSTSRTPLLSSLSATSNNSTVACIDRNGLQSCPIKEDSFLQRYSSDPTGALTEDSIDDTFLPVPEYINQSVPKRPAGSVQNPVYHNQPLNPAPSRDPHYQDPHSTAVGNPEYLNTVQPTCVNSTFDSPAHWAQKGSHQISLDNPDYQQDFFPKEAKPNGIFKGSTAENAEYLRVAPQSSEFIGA
Sequence of Receptor tyrosine-protein kinase erbB-4 (Q15303 whole entry): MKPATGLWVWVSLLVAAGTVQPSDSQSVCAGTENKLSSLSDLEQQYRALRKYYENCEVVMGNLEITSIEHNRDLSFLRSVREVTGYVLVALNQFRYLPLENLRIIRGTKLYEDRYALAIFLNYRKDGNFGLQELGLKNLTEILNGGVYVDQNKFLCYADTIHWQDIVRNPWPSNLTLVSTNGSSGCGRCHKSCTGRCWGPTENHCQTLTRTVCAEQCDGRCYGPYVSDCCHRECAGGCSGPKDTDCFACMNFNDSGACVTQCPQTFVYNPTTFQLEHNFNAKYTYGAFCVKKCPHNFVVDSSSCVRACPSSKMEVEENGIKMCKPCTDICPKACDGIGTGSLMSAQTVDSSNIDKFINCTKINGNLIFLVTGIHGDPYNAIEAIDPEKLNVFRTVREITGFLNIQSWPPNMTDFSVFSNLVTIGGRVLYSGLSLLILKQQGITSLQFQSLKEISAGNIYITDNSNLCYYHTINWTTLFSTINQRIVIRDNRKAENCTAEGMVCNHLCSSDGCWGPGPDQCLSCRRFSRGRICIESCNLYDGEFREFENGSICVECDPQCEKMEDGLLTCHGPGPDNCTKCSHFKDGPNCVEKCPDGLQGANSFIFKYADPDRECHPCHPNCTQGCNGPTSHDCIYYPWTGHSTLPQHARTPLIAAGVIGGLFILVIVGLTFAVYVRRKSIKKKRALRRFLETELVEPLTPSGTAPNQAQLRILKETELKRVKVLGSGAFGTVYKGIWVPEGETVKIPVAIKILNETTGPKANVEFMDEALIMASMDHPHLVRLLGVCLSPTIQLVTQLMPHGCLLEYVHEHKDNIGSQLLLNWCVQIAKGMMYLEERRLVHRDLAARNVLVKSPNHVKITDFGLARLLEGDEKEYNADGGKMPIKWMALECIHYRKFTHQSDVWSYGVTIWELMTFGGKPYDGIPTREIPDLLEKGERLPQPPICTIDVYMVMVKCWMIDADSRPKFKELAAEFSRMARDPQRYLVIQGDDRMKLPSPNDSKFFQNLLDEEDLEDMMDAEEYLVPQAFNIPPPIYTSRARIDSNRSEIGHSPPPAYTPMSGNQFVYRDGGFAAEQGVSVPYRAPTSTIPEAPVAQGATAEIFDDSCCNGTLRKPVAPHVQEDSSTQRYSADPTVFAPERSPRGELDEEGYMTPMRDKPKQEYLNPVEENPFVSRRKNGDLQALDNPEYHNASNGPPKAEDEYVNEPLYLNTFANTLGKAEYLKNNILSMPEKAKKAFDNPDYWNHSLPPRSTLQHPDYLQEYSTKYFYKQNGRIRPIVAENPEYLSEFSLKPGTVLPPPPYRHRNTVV

SMILES	pIC50 [1]	logP [2]	pIC50 [3]	pIC50 [4]	pIC50 [5]
COc1cc2ncnc(Nc3ccc(F)cc3)c2cc1OC	7.29	2.87	7.72		
CCOc1cc2ncnc(Nc3cc(F)cc(C(F)(F)F)c3)c2cc1OCC	8.05	5.49	< 7.30		
COc1cc2ncnc(Nc3cc(F)cc(C(F)(F)F)c3)c2cc1OC	7.70	4.66	7.72		
CCOc1cc2ncnc(NCc3ccc(F)cc3)c2cc1OCC	7.77	3.78	8.18	6.64	< 7.00
COc1cc2ncnc(NCc3ccc(F)cc3)c2cc1OC		3.02			
CCOc1cc2ncnc(Nc3ccccc3F)c2cc1OCC	8.03	3.02	7.80		
CCOc1cc2ncnc(Nc3ccc(F)cc3)c2cc1OCC	7.80	3.73	7.64		
COc1cc2ncnc(Nc3cccc(Br)c3)c2cc1OC		3.49			7.31
CCOc1cc2ncnc(Nc3cccc(Br)c3)c2cc1OCC	9.39	4.4	8.49	6.67	7.30
CCOc1cc2ncnc(Nc3cccc(F)c3)c2cc1OCC	8.09	3.71	8.19		
CCOc1cc2ncnc(Nc3cccc(I)c3)c2cc1OCC	9.19	4.62	8.34	7.16	7.23
COc1cc2ncnc(Nc3cccc(I)c3)c2cc1OC	8.98	3.65	8.19		
COc1cc2ncnc(Nc3ccccc3F)c2cc1OC	7.49	2.2	7.89		
CCOc1cc2ncnc(Nc3cccc(Cl)c3)c2cc1OCC	9.42	4.31	8.92		
COc1cc2ncnc(Nc3cccc(Cl)c3)c2cc1OC		3.51			
COc1cc2ncnc(Nc3cccc(F)c3)c2cc1OC		2.96			
